An excerpt weighted towards active compounds, which were near 4.1% of everything screened.
KCNQ1 pot: potentiators or activators of KCNQ1 channel, primary screen, cell-based, thallium flux, high-throughput; actives 0.35% (n = 310,000); Potassium voltage-gated channel subfamily KQT member 1 (Homo sapiens), P51787; B-score at 10 µM; CHO-K1 KCNQ1, thallium flux FluxOR fluorescence; active compounds read high;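 active = fluorescence ratio B-score, a plate-corrected score, at least three library SD, with initial intensity B-score within 5 SD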
Target sequence (P51787 whole entry, looked up): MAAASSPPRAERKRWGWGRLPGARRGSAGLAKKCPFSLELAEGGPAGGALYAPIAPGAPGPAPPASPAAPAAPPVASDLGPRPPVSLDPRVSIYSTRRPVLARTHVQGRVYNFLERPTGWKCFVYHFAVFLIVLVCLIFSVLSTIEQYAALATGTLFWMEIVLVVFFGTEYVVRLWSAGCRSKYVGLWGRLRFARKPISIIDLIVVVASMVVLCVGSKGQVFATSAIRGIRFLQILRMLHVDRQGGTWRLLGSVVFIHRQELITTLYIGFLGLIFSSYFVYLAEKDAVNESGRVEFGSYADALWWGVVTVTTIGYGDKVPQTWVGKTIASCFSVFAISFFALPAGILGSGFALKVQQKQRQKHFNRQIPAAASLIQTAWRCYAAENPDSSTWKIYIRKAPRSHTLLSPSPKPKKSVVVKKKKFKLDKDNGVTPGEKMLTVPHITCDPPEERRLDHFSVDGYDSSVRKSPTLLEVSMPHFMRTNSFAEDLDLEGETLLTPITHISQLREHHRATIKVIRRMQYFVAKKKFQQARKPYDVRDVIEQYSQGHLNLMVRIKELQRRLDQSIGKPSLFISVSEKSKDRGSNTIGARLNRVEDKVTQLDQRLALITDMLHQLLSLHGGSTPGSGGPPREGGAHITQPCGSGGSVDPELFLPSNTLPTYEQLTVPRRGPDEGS
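Medium – assay buffer, equal DMSO in all wells · Material – CHO-K1 cell line with stable KCNQ1 potassium channel expression · Signal – kinetic FluxOR thallium fluorescence, 10-s 1-Hz baseline, 110-s post-stimulus read · Compound – single concentration per compound, DMSO matched to controls · Schedule – 37 °C overnight plating, 90-min dark dye load, 20-min compound pretreatment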
hERG rescue: hERG rescue from dofetilide block, primary screen, cell-based, CHO-hERG, FluxOR thallium flux, dofetilide IC70. activation (rescue from dofetilide block), less the hit threshold, % at 10 µM. AID 1511, 2009. actives 0.51% (n = 310,000). dofetilide IC70 present. Voltage-gated inwardly rectifying potassium channel KCNH2 (Homo sapiens), Q12809;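 active = activation above the mean of controls blocked by dofetilide plus 5 SD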;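 note: thallium influx through hERG after potassium depolarization seen as dye fluorescence rise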
KCNK9 inh: KCNK9 potassium channel inhibitors, primary screen, HEK293 cells, thallium flux; Potassium channel subfamily K member 9 (Homo sapiens), Q9NPC2; FluxOR thallium flux fluorescence; active compounds read low; B-score at 10 µM; actives 1.2% (n = 310,000);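 active = ratio B-score over 3 SD below the library mean, with starting fluorescence within 5 SD of its mean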;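 note: negative B-score means less thallium flux so channel inhibition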
KCC2 mod: KCC2 cotransporter modulators, thallium flux, primary screen, cell-based, HEK293 KCC2, FluoZin-2 fluorescence, MLSMR | actives 2.2% (n = 190,000) | KCC2 cells, thallium flux FluoZin-2 fluorescence | Solute carrier family 12 member 5 (Homo sapiens), Q9H2X9 | AID 1456, 2008 | B-score of Tl+ flux slope (higher = more flux/activation; lower = inhibition) at 10 µM;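 active = thallium flux slope and its plate-corrected score both differing from the plate sample mean at a set confidence after two filtering rounds, in either direction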;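 note: slope of fluorescence scaled to starting intensity during 10 to 20 s after thallium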
KCNK3 block: human KCNK3 channel inhibitors, primary screen, CHO cells, FluxOR thallium flux, B-score; FluxOR fluorescence; active compounds read low; Potassium channel subfamily K member 3 (Homo sapiens), O14649; actives 0.84% (n = 340,000); B-score at 10 µM;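 active = B-score under library mean minus 4 SD, starting fluorescence ratio at most library mean plus 5 SD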;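 note: more negative B-score means stronger inhibition of thallium flux through KCNK3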
KCNQ1 inh: inhibitors of human KCNQ1 channel, primary screen, cell-based, thallium flux, high-throughput. Potassium voltage-gated channel subfamily KQT member 1 (Homo sapiens), P51787. CHO-K1 KCNQ1, FluxOR thallium flux fluorescence; active compounds read high. B-score at 10 µM. actives 1.3% (n = 310,000). AID 2642, 2010;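 active = compounds whose thallium flux B-score, printed positive for inhibition, exceeds three library SD while starting fluorescence stays within three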;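 note: channel opened by potassium depolarization with thallium stimulus after 20 min compound exposure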
The depositor's hits bear a star; i = inactive; / = not tested or not shown.

SMILES | KCNQ1 pot | hERG rescue | KCNK9 inh | KCC2 mod | KCNK3 block | KCNQ1 inh
CC1=NN(C(N)=S)C(=O)C1N=Nc1ccc(Cl)cc1Cl (centres undefined) | i | -7.6 | i | / | i | i
CCOC(=O)c1c(/N=C/C2=C(O)CCCC2=O)sc2c1CCCC2 | i | 5.9* | i | 0.00487 | i | i
O=C(O)CSc1nnc(-c2ccc(Cl)cc2)n1-c1ccccc1 | i | -1.3 | i | / | i | i
CCc1nc(SCc2ccccc2C#N)n[nH]1 | i | 0.4 | i | / | i | i
O=C(NC(=S)N(CCCCO)C1CCCCC1)c1sc2ccccc2c1Cl | 31* | 17.8* | i | / | i | i
Cc1ccc(S(=O)(=O)/N=C2/NC(=O)/C(=C\c3cc(Br)cc(Br)c3O)S2)cc1 | i | -16.0 | i | / | i | 7*
CNC(=O)c1ccc(-c2nc(-c3ccccc3)cs2)cc1 | i | -10.7 | i | -0.68 | i | i
Cc1cccc(/C=c2\s/c(=C\C(=O)C(C)(C)C)[nH]c2=O)c1 | i | 2.0 | i | 12* | i | i
Cc1cc(C)nc(N2CCCC(C(=O)Nc3cccc(Cl)c3)C2)n1 (centres undefined) | i | -3.2 | i | / | i | i
COc1ccc(C(=O)Nc2cccc3c2CCCC3)c(OC)c1 | i | -9.0 | i | / | i | i
Cc1ccc(-c2nc(Nc3cccc(C)c3)sc2CC(=O)O)cc1 | i | -16.0 | i | -4.19* | i | i
CC1(C)Cc2c(c(N3CCOCC3)nc3snc(N)c23)CO1 | i | -19.9 | -7.01* | 0.771 | i | i
N#Cc1cccc(S(=O)(=O)NNC(=O)C23CC4CC(CC(C4)C2)C3)c1 | / | / | / | / | i | /
O=C(NC(=S)Nc1ccccc1OC(F)F)c1ccc2c(c1)OCO2 | / | / | / | / | i | /
CC(C#N)Sc1ncnc2sc(-c3ccccc3)cc12 (centres undefined) | i | -4.1 | i | / | i | 6*
C#CCOCCOCCOCCNc1nc(N2CCN(C(=O)C([C@@H](C)CC)n3cc(C(N)Cc4ccc(O)cc4)nn3)CC2)nc(N2CCN(C(=O)[C@H](CCC(=O)O)n3cc(C(N)CC(C)C)nn3)CC2)n1 (some centres undefined) | 24* | -4.7 | i | 1.79 | i | i
O=C(CCCC(=O)Nc1cccc(Br)c1)N/N=C/c1cc([N+](=O)[O-])ccc1O | i | -9.0 | i | / | i | 7*
Clc1ccc(-c2c[n+](Cc3ccc(Cl)cc3Cl)c3n2CCCCC3)cc1 | i | -20.3 | i | / | i | 7*
Cc1ccc(C(=O)c2cc(C)sc2NC(=O)CN2CCN(C(=O)c3ccco3)CC2)cc1 | i | -19.6 | i | / | i | 9*
C=CCn1c(SCC(=O)Nc2sccc2C(N)=O)nc2ccc(Cl)cc2c1=O | i | -3.6 | i | 11.3* | i | i
CC(C)CC(=O)Nc1cccc(-c2nc3ccccc3o2)c1 | i | -13.4 | -7.7* | -0.519 | i | i
O=c1[nH]cnc2c1c(-c1ccccc1)cn2-c1ccc(Br)cc1 | i | -9.2 | i | 1.76 | i | i
Cc1csc2ncc(C(=O)N3CCc4ccccc43)c(=O)n12 | i | -9.9 | i | -2.85* | i | i
O=C(COc1ccc(-n2cnnn2)cc1)Nc1ccc(F)c(F)c1 | / | / | / | / | i | /
Cc1cc(NCCN2CCOCC2)n2ncc(-c3ccccc3)c2n1 | i | -5.7 | i | / | i | i

Screens as filed in PubChem.
